Reference: ChEMBL document CHEMBL1154266, “Synthesis, conformational analysis, and biological evaluation of 19-nor-vitamin D3 analogues with A-ring modifications” (J Med Chem, 2009)
Where “and” joins values, the source holds several entries; their conditions need not be identical. Equal entries are not always repeated.

How the values were obtained:
MCF7 [1] = assay: Antiproliferative activity against human MCF7 cells at EC50 after 72 hrs by [3H]thymidine incorporation assay relative to 1-alpha,25-(OH)2D3; type: functional
Method in brief: (§1)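 MCF-7 breast cancer cells; proliferation read by [³H]thymidine incorporation. Inhibition was scored at 10^-6 M, and the concentration giving half-maximal response was derived. Values are mean ± SD, n = 3.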

MCF7 [2] = assay: Ratio of 1-alpha,25-(OH)2D3 to compound antiproliferative activity against human MCF7 cells at EC50 after 72 hrs by [3H]thymidine incorporation assay; type: functional
Mus musculus [3] = assay: Toxicity in NMRI mouse assessed as induction of calcemic effect at 100 ug/kg, ip daily for 7 consecutive days measured after day 7 by colorimetric assay; type: organism-based; conditions: in vivo, 0.1 mg/kg
Method in brief: (§2)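 Mice received a daily injection of compound. The calcemic effect was read as the percent increase in serum calcium levels.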

Mus musculus [4] = assay: Toxicity in NMRI mouse assessed as increase in serum calcium level at 100 ug/kg, ip daily for 7 consecutive days measured after day 7 by colorimetric assay; type: organism-based; conditions: in vivo, 0.1 mg/kg; method in brief: as §2
MCF7 [5] = assay: Antiproliferative activity against human MCF7 cells at 1 uM after 72 hrs by [3H]thymidine incorporation assay; type: functional; method in brief: as §1
[6] = target: T1, Vitamin D3 receptor (Sus scrofa) (UniProt A3RGC1); assay: Displacement of [3H]1-alpha,25-(OH)2D3 from VDR in pig intestinal mucosa at EC50 relative to 1-alpha,25-(OH)2D3; type: tissue-based
T1 sequence (whole entry): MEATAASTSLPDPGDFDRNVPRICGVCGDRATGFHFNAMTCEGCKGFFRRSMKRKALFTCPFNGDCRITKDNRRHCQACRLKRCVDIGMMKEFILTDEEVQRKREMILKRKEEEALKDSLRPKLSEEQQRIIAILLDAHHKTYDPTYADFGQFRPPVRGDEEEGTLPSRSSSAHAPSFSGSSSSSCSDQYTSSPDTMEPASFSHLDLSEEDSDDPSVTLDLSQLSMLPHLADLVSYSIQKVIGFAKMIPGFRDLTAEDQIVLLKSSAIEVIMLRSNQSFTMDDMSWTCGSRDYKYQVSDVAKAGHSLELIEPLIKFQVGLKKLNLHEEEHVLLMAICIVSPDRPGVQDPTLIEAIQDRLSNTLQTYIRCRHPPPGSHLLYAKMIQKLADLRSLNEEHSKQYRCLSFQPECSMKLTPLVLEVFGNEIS
Method in brief: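 Binding to vitamin D receptor (VDR), […]. Values are mean ± SD, n = 3.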

Mus musculus [7] = assay: Toxicity in NMRI mouse assessed as induction of calcemic effect at 40 ug/kg, ip daily for 7 consecutive days measured after day 7 by colorimetric assay; type: organism-based; conditions: in vivo, 0.04 mg/kg; method in brief: as §2
Mus musculus [8] = assay: Toxicity in NMRI mouse assessed as induction of calcemic effect at 20 ug/kg, ip daily for 7 consecutive days measured after day 7 by colorimetric assay; type: organism-based; conditions: in vivo, 0.02 mg/kg; method in brief: as §2
[9] = Toxicity in ip dosed NMRI mouse assessed as maximum tolerable dose inducing minimal increase in serum calcium level administered daily for 7 consecutive days measured after day 7 by colorimetric assay; type: organism-based; conditions: in vivo
Mus musculus [10] = assay: Toxicity in NMRI mouse assessed as increase in serum calcium level at 0.1 ug/kg, ip daily for 7 consecutive days measured after day 7 by colorimetric assay; type: organism-based; conditions: in vivo, 0.0001 mg/kg; method in brief: as §2
[11] = target: T1, Vitamin D3 receptor (Sus scrofa); assay: Ratio of 1-alpha,25-(OH)2D3 to compound affinity for binding to VDR in pig intestinal mucosa

Compound	Activity (MCF7 [1])	Activity [6]	other results
C[C@H](CCCC(C)(C)O)[C@H]1CC[C@H]2/C(=C/C=C3C[C@@H](O)C(O)[C@H](O)C3)CCC[C@]12C (stereo not given in full) [listing 1 of 2 here]	5%	–	–
[H][C@@]12CC[C@]([H])([C@H](C)CCCC(C)(C)O)[C@@]1(C)CCC/C2=C\C=C1\C[C@@H](O)[C@H](O)[C@H](O)C1 (stereo not given in full)	20%	–	Ratio (MCF7 [2]): 5; Activity (Mus musculus [3]): Non-toxic; Activity (Mus musculus [4]): 13%; Activity (MCF7 [5]): 60%
C[C@H](CCCC(C)(C)O)[C@H]1CC[C@H]2/C(=C/C=C3/C[C@@H](O)[C@@H]4O[C@@H]4C3)CCC[C@]12C	1%	0.4%	Activity (Mus musculus [7]): Non-toxic
C[C@H](CCCC(C)(C)O)[C@H]1CC[C@H]2/C(=C/C=C3\C[C@@H](O)[C@@H]4O[C@@H]4C3)CCC[C@]12C	16%	25%	Activity (Mus musculus [8]): Non-toxic
C=C1/C(=C\C=C2/CCC[C@]3(C)[C@@H]([C@H](C)CCCC(C)(C)O)CC[C@@H]23)C[C@@H](O)C[C@@H]1O [CALCITRIOL]	–	–	MTD at 7 days [9]: 0.0001 mg/kg/day; Activity (Mus musculus [10]): 27%
C[C@H](CCCC(C)(C)O)[C@H]1CC[C@H]2/C(=C/C=C3/C[C@@H](O)[C@H](O)[C@@H](O)C3)CCC[C@]12C	5%	0.4%	–
C[C@H](CCCC(C)(C)O)[C@H]1CC[C@H]2/C(=C/C=C3\C[C@@H](O)[C@H](O)[C@@H](O)C3)CCC[C@]12C	5%	5%	–
C[C@H](CCCC(C)(C)O)[C@H]1CC[C@H]2/C(=C/C=C3C[C@@H](O)C(O)[C@H](O)C3)CCC[C@]12C (stereo not given in full) [listing 2 of 2 here]	–	20% and 10%	Ratio [11]: 5 and 10
